Source: ChEMBL document CHEMBL4689842, “EUbOPEN Chemogenomics Library wave 1” (2021)

Key:
Type in all cases: toxicity, cell-based
U2OS = assay: Incucyte cell viability with U2OS; details: human, 10 µM, compound concentration 10 uM; note: filed as whole numbers so only -1 and 0 and 1 occur
HEK-293T = assay: Incucyte cell viability with HEK293T; details: human, 10 µM, compound concentration 10 uM; note: filed as whole numbers so only -1 and 0 and 1 occur
Fibroblast = assay: Multiplex assay against human fibroblast
How it was run: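 Cells were classed with CellPathfinder machine-learning gating, first as Hoechst high-intensity objects or normal cells, then (normal cells) as healthy, pyknosed or fragmented nuclei, and finally (pyknosed cells) as mitotic or apoptotic. Staining of live cells at seeding used Hoechst33342, BioTracker Green Microtubule Cytoskeleton Dye, MitoTracker Red and Annexin V Alexa Fluor 680, with imaging on a CQ1 microscope at 37°C and 5% CO2 after compound addition. Tubulin, mitochondrial-mass and membrane-permeability phenotypes are per cents of healthy-nucleus cells.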

[1] = 0 h, replicate number 1, timepoint 0 hours
[2] = 24 h, replicate number 1, timepoint 24 hours
[3] = 12 h, 1 µM, compound concentration 1 uM, replicate 1
[4] = 12 h, 1 µM, compound concentration 1 uM, replicate 2
[5] = 12 h, 10 µM, compound concentration 10 uM, replicate 1
[6] = 12 h, 10 µM, compound concentration 10 uM, replicate 2
[7] = 24 h, 1 µM, compound concentration 1 uM, replicate 1
[8] = 24 h, 1 µM, compound concentration 1 uM, replicate 2
[9] = 24 h, 10 µM, compound concentration 10 uM, replicate 1
[10] = 24 h, 10 µM, compound concentration 10 uM, replicate 2
[11] = 48 h, 1 µM, compound concentration 1 uM, replicate 1
[12] = 48 h, 1 µM, compound concentration 1 uM, replicate 2
[13] = 48 h, 10 µM, compound concentration 10 uM, replicate 1
[14] = 48 h, 10 µM, compound concentration 10 uM, replicate 2

## Cc1ccc(S(=O)(=O)NC2c3ccccc3Oc3ccccc32)cc1
U2OS; [1]
  Growth Rate: 0
U2OS; 18 h, replicate number 2, timepoint 18 hours
  Growth Rate: 1
U2OS; [2]
  Growth Rate: 1
U2OS; 24 h, replicate number 2, timepoint 24 hours
  Growth Rate: 0
HEK-293T; [1]
  Growth Rate: 0
HEK-293T; 12 h, replicate number 1, timepoint 12 hours
  Growth Rate: 1
HEK-293T; 18 h, replicate number 1, timepoint 18 hours
  Growth Rate: 1
HEK-293T; [2]
  Growth Rate: 0
Fibroblast; [3]
  Population Apoptotic (%): 57%
  Population Fragmented Nuclei (%): 25%
  Population Healthy Nuclei (%): 46%
  Population Hoechst High Intensity Objects (%): 11%
  Population Membrane Permeable-Phenotype (%): 25%
  Population Mitochondria Different-Phenotype (%): 6%
  Population Mitotic Cells (%): 42%
  Population Normal (%): 88%
  Population Pyknosed Nuclei (%): 27%
  Population Tubulin-Different-Phenotype (%): 27%
  Total Cell Count: 105
Fibroblast; [4]
  Population Apoptotic (%): 0%
  Population Fragmented Nuclei (%): 10%
  Population Healthy Nuclei (%): 76%
  Population Hoechst High Intensity Objects (%): 4%
  Population Membrane Permeable-Phenotype (%): 0%
  Population Mitochondria Different-Phenotype (%): 16%
  Population Mitotic Cells (%): 100%
  Population Normal (%): 95%
  Population Pyknosed Nuclei (%): 12%
  Population Tubulin-Different-Phenotype (%): 2%
  Total Cell Count: 49
Fibroblast; [5]
  Population Apoptotic (%): 80%
  Population Fragmented Nuclei (%): 41%
  Population Healthy Nuclei (%): 41%
  Population Hoechst High Intensity Objects (%): 17%
  Population Membrane Permeable-Phenotype (%): 56%
  Population Mitochondria Different-Phenotype (%): 54%
  Population Mitotic Cells (%): 20%
  Population Normal (%): 82%
  Population Pyknosed Nuclei (%): 16%
  Population Tubulin-Different-Phenotype (%): 17%
  Total Cell Count: 218
Fibroblast; [6]
  Population Apoptotic (%): 95%
  Population Fragmented Nuclei (%): 42%
  Population Healthy Nuclei (%): 34%
  Population Hoechst High Intensity Objects (%): 6%
  Population Membrane Permeable-Phenotype (%): 44%
  Population Mitochondria Different-Phenotype (%): 0%
  Population Mitotic Cells (%): 4%
  Population Normal (%): 93%
  Population Pyknosed Nuclei (%): 23%
  Population Tubulin-Different-Phenotype (%): 50%
  Total Cell Count: 106
Fibroblast; [7]
  Population Apoptotic (%): 50%
  Population Fragmented Nuclei (%): 26%
  Population Healthy Nuclei (%): 51%
  Population Hoechst High Intensity Objects (%): 19%
  Population Membrane Permeable-Phenotype (%): 28%
  Population Mitochondria Different-Phenotype (%): 10%
  Population Mitotic Cells (%): 50%
  Population Normal (%): 80%
  Population Pyknosed Nuclei (%): 22%
  Population Tubulin-Different-Phenotype (%): 53%
  Total Cell Count: 119
Fibroblast; [8]
  Population Apoptotic (%): 25%
  Population Fragmented Nuclei (%): 5%
  Population Healthy Nuclei (%): 88%
  Population Hoechst High Intensity Objects (%): 7%
  Population Membrane Permeable-Phenotype (%): 7%
  Population Mitochondria Different-Phenotype (%): 15%
  Population Mitotic Cells (%): 75%
  Population Normal (%): 92%
  Population Pyknosed Nuclei (%): 6%
  Population Tubulin-Different-Phenotype (%): 13%
  Total Cell Count: 65
Fibroblast; [9]
  Population Apoptotic (%): 75%
  Population Fragmented Nuclei (%): 35%
  Population Healthy Nuclei (%): 53%
  Population Hoechst High Intensity Objects (%): 16%
  Population Membrane Permeable-Phenotype (%): 64%
  Population Mitochondria Different-Phenotype (%): 43%
  Population Mitotic Cells (%): 25%
  Population Normal (%): 83%
  Population Pyknosed Nuclei (%): 11%
  Population Tubulin-Different-Phenotype (%): 28%
  Total Cell Count: 170
Fibroblast; [10]
  Population Apoptotic (%): 100%
  Population Fragmented Nuclei (%): 10%
  Population Healthy Nuclei (%): 68%
  Population Hoechst High Intensity Objects (%): 4%
  Population Membrane Permeable-Phenotype (%): 20%
  Population Mitochondria Different-Phenotype (%): 14%
  Population Mitotic Cells (%): 0%
  Population Normal (%): 95%
  Population Pyknosed Nuclei (%): 21%
  Population Tubulin-Different-Phenotype (%): 43%
  Total Cell Count: 84
Fibroblast; [11]
  Population Apoptotic (%): 42%
  Population Fragmented Nuclei (%): 33%
  Population Healthy Nuclei (%): 50%
  Population Hoechst High Intensity Objects (%): 19%
  Population Membrane Permeable-Phenotype (%): 22%
  Population Mitochondria Different-Phenotype (%): 4%
  Population Mitotic Cells (%): 57%
  Population Normal (%): 80%
  Population Pyknosed Nuclei (%): 15%
  Population Tubulin-Different-Phenotype (%): 37%
  Total Cell Count: 111
Fibroblast; [12]
  Population Apoptotic (%): 75%
  Population Fragmented Nuclei (%): 17%
  Population Healthy Nuclei (%): 75%
  Population Hoechst High Intensity Objects (%): 14%
  Population Membrane Permeable-Phenotype (%): 15%
  Population Mitochondria Different-Phenotype (%): 6%
  Population Mitotic Cells (%): 25%
  Population Normal (%): 85%
  Population Pyknosed Nuclei (%): 6%
  Population Tubulin-Different-Phenotype (%): 34%
  Total Cell Count: 68
Fibroblast; [13]
  Population Apoptotic (%): 42%
  Population Fragmented Nuclei (%): 27%
  Population Healthy Nuclei (%): 66%
  Population Hoechst High Intensity Objects (%): 7%
  Population Membrane Permeable-Phenotype (%): 20%
  Population Mitochondria Different-Phenotype (%): 2%
  Population Mitotic Cells (%): 57%
  Population Normal (%): 92%
  Population Pyknosed Nuclei (%): 5%
  Population Tubulin-Different-Phenotype (%): 26%
  Total Cell Count: 133
Fibroblast; [14]
  Population Apoptotic (%): 80%
  Population Fragmented Nuclei (%): 20%
  Population Healthy Nuclei (%): 72%
  Population Hoechst High Intensity Objects (%): 14%
  Population Membrane Permeable-Phenotype (%): 25%
  Population Mitochondria Different-Phenotype (%): 3%
  Population Mitotic Cells (%): 20%
  Population Normal (%): 85%
  Population Pyknosed Nuclei (%): 6%
  Population Tubulin-Different-Phenotype (%): 50%
  Total Cell Count: 84
